What all share (type): functional
Assay [1] concerns Radical scavenging activity. As to the kind of experiment: Antioxidant activity assessed as DPPH free radical scavenging activity at 100 ug/ml after 30 mins by spectrophotometric analysis relative to control. The essentials:
(§1)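 Compounds in methanol at […] were mixed with 0.004% (w/v) methanolic DPPH. After 30 min at room temperature, absorbance was read at 517 nm against a blank. Percent inhibition was calculated from control (all reagents minus compound) and sample absorbances. Run in triplicate.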

A short description of assay [2]: Antioxidant activity assessed as nitric oxide scavenging activity at 50 ug/ml after 150 mins by Griess method relative to control. The essentials:
(§2)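 NO was generated from sodium nitroprusside (10 mM) in phosphate buffer saline (0.2 M, pH 7.4). Compounds were added at […] and incubated 150 min at 25 °C. Percent scavenging was calculated from control (all reagents minus compound) and sample absorbances. Run in triplicate.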

Assay [3] in a line: Antioxidant activity assessed as nitric oxide scavenging activity at 100 ug/ml after 150 mins by Griess method relative to control. The essentials:
as §2
(Griess reagent forms a coloured azo dye with nitrite.)

Assay [4] deals with Radical scavenging activity. As to the kind of experiment: Antioxidant activity assessed as DPPH free radical scavenging activity at 75 ug/ml after 30 mins by spectrophotometric analysis relative to control. A digest of the protocol: as §1
On the technique in general: The DPPH test is a chemical assay of radical scavenging.

Assay [5] is described as follows: Antioxidant activity assessed as hydrogen peroxide scavenging activity at 100 ug/ml relative to control.
The subject of assay [6] is Radical scavenging activity. As to the kind of experiment: Antioxidant activity assessed as DPPH free radical scavenging activity after 30 mins by spectrophotometric analysis. A digest of the protocol: as §1
Assay [7] can be described thus: Antioxidant activity assessed as hydrogen peroxide scavenging activity at 75 ug/ml relative to control.
A short description of assay [8]: Antioxidant activity assessed as hydrogen peroxide scavenging activity at 50 ug/ml relative to control.
For assay [9], the system named is Radical scavenging activity. As to the kind of experiment: Antioxidant activity assessed as DPPH free radical scavenging activity at 50 ug/ml after 30 mins by spectrophotometric analysis relative to control. A digest of the protocol: as §1
Assay [10] in a line: Antioxidant activity assessed as nitric oxide scavenging activity at 75 ug/ml after 150 mins by Griess method relative to control. A digest of the protocol:
as §2

What is called inhibition is the percentage by which the read-out fell short of the control. Usually IC50 stands for the concentration that gives 50% inhibition.

Converted amounts (≈) assume the structure as drawn. The source made the active and inactive calls. The calls are words filed in the database; no cut-off is given here.

Turning to `O=S(=O)(CC1=NCCO1)c1c(-c2ccc(Cl)cc2)noc1-c1ccc(Cl)cc1`, the inhibition entry in assay [1], in [4] and in assay [9] was “inactive” in each case. Moreover, the outcome in assay [2], in assay [3], in assay [5], in assay [7], in assay [8] and in assay [10] was inactive. For the same compound, in assay [6], the half-inhibitory concentration (IC50) entry is “Not Active”.
In the case of `O=S(=O)(CC1=NCCO1)c1c(-c2ccccc2)nn(-c2ccccc2)c1-c1ccccc1`, the inhibition in assay [1] came out at 60.6%; in [4], 56.6%; in assay [9], 51.9%. For the same compound, the Activity in assay [2] came to 54.5%; in assay [3], 63.5%; in assay [5] it was 59.1%; in assay [7], 57.2%; in assay [8], 55.6%; in assay [10] it was 59%. In assay [6], the 50% inhibitory concentration (IC50) was found to be 82.48 µg/mL (≈ 186 µM).
Regarding `COc1ccc(-c2nn(-c3ccccc3)c(-c3ccc(C)cc3)c2S(=O)(=O)CC2=NCCS2)cc1`, the inhibition result in assay [1], in assay [4] and in assay [9] was “inactive” in each case. Further, the result in assay [2], in assay [3], in [5], in assay [7], in assay [8] and in assay [10] was inactive. Also, the half-maximal inhibitory concentration (IC50) entry in assay [6] was “Not Active”.
As for `COc1ccc(C2=NOC(c3ccc(C)cc3)C2S(=O)(=O)CC2=NCCS2)cc1` (stereo not given), the inhibition in assay [1] was determined as 58.6%; in [4], 50.6%; in assay [9], 46.8%. The Activity in [2] came to 48.6%; in assay [3], 59.6%; in assay [5], 52.6%; in [7], 49.7%; in assay [8], 47.5%; in assay [10], 54.1%. Besides, in assay [6], the IC50 turned out to be 85.38 µg/mL (≈ 198 µM).
`O=S(=O)(CC1=NCCS1)c1c(-c2ccc(Cl)cc2)nn(-c2ccccc2)c1-c1ccc(Cl)cc1`: the inhibition entry in assay [1], in assay [4] and in assay [9] was “inactive” throughout. Further, the outcome in assay [2], in assay [3], in [5], in [7], in [8] and in assay [10] was inactive. The concentration for half-maximal inhibition (IC50) entry in assay [6] is listed as “Not Active”.
With `O=S(=O)(CC1=NCCO1)C1C(c2ccccc2)=NN(c2ccccc2)C1c1ccccc1` (stereo not given), the inhibition in assay [1] amounted to 58%; in assay [4] it was 53.4%; in assay [9], 48.2%. In addition, the Activity in [2] was determined as 46.7%; in [3], 57.9%; in [5], 48.1%; in assay [7], 45.5%; in [8] it was 44.4%; in assay [10], 51.4%. The IC50 in assay [6] was determined as 86.25 µg/mL (≈ 194 µM).
Take `COc1ccc(C2=NN(c3ccccc3)C(c3ccc(C)cc3)C2S(=O)(=O)CC2=NCCS2)cc1` (stereo not given): the values for the inhibition in assay [1], in [4] and in [9] were 51.5%, 45.8% and 37.5%, respectively. The Activity in assay [2] turned out to be 39.4%; in [3] it was 50.7%; in [5] it was 47.9%; in [7], 43.9%; in [8] it was 42.6%; in [10] it was 44.9%. Further, in assay [6], the 50% inhibitory concentration (IC50) was 97.04 µg/mL (≈ 192 µM).
Consider `O=S(=O)(CC1=NCCO1)C1=NNCC1c1ccc(Cl)cc1` (stereo not given), for which the inhibition entry in assay [1], in [4] and in [9] was “inactive” throughout. Moreover, the outcome in assay [2], in assay [3], in assay [5], in assay [7], in [8] and in [10] was inactive. Besides, the IC50 entry in [6] is “Not Active”.
On to `Cc1ccc(C2CNN=C2S(=O)(=O)CC2=NCCS2)cc1` (stereo not given), for which the figures for the inhibition in assay [1], in [4] and in [9] were 48.2%, 44% and 40.9%, respectively. For the same compound, the Activity came to 43.1% in [2]; 52.1% in [3]; 45% in assay [5]; 42.2% in assay [7]; 39.8% in [8]; 48.6% in assay [10]. Besides, in assay [6], the IC50 amounted to 103.73 µg/mL (≈ 321 µM).
Turning to `COc1ccc(-c2nn(-c3ccccc3)c(-c3ccc(C)cc3)c2S(=O)(=O)CC2=NCCO2)cc1`, the inhibition in [1] was 70.3%; in assay [4] it was 67.6%; in [9], 65.5%. The Activity in assay [2] amounted to 61.6%; in assay [3], 68.2%; in assay [5] it was 72.5%; in assay [7], 68.7%; in assay [8] it was 67.6%; in assay [10], 66.6%. Moreover, the IC50 in assay [6] worked out at 71.07 µg/mL (≈ 146 µM).
Turning to `O=S(=O)(CC1=NCCS1)c1n[nH]cc1-c1ccccc1`, the inhibition result in assay [1], in assay [4] and in [9] was “inactive” each time. Moreover, the outcome in [2], in assay [3], in [5], in assay [7], in assay [8] and in assay [10] was inactive. In assay [6], the IC50 result is given as “Not Active”.
For `O=S(=O)(CC1=NCCO1)c1c(-c2ccccc2)noc1-c1ccccc1`, the inhibition in [1] worked out at 72%; in assay [4], 65.8%; in assay [9], 61.6%. Further, the Activity in [2] was found to be 56.7%; in assay [3], 62.1%; in [5], 60.1%; in [7], 58.1%; in [8], 57.2%; in assay [10], 57.3%. Moreover, the IC50 in [6] is 69.47 µg/mL (≈ 189 µM).
As for `Cc1ccc(-c2c[nH]nc2S(=O)(=O)CC2=NCCO2)cc1`, the inhibition in assay [1] came to 69%; in [4] it was 63.7%; in assay [9] it was 59.8%. Besides, the Activity in assay [2] was determined as 59.4%; in assay [3] it was 65.2%; in [5] it was 65.5%; in assay [7] it was 62%; in assay [8], 60.7%; in assay [10], 63.5%. Also, the IC50 in [6] worked out at 72.51 µg/mL (≈ 237 µM).
In the case of `O=S(=O)(CC1=NCCO1)C1C(c2ccc(Cl)cc2)=NOC1c1ccc(Cl)cc1` (stereo not given), the inhibition entry in assay [1], in assay [4] and in assay [9] was “inactive” in each case. For the same compound, the result in assay [2], in assay [3], in assay [5], in assay [7], in assay [8] and in assay [10] was inactive. Moreover, the IC50 entry in assay [6] was “Not Active”.
As for `O=S(=O)(CC1=NCCS1)C1C(c2ccccc2)=NN(c2ccccc2)C1c1ccccc1` (stereo not given), the inhibition entry in assay [1], in assay [4] and in assay [9] was “inactive” in each case. In addition, the outcome in assay [2], in assay [3], in assay [5], in [7], in [8] and in assay [10] was inactive. Also, in assay [6], the 50% inhibitory concentration (IC50) result is reported as “Not Active”.
For `O=S(=O)(CC1=NCCS1)c1c(-c2ccccc2)noc1-c1ccccc1`, the inhibition entry in assay [1], in assay [4] and in assay [9] was “inactive” throughout. Besides, the result in assay [2], in [3], in assay [5], in [7], in [8] and in assay [10] was inactive. Also, in assay [6], the concentration for half-maximal inhibition (IC50) result was “Not Active”.
In the case of `COc1ccc(C2=NOC(c3ccc(C)cc3)C2S(=O)(=O)CC2=NCCO2)cc1` (stereo not given), the results for the inhibition in assay [1], in [4] and in assay [9] were 66.5%, 63.3% and 58.1%, respectively. Also, the Activity in assay [2] is 61.9%; in assay [3], 71.2%; in assay [5] it was 70.9%; in [7], 66.6%; in assay [8], 65.9%; in assay [10] it was 65.9%. For the same compound, the IC50 in [6] came to 75.16 µg/mL (≈ 181 µM).
As for `O=S(=O)(CC1=NCCO1)c1n[nH]cc1-c1ccccc1`, the inhibition in assay [1] worked out at 60.8%; in assay [4], 54.3%; in assay [9], 50.1%. Moreover, the Activity in [2] is 50.6%; in assay [3], 57.5%; in assay [5], 58.5%; in [7], 55.6%; in assay [8], 53.3%; in assay [10], 54.7%. Also, the IC50 in assay [6] was 82.26 µg/mL (≈ 282 µM).
